SIAE inh: blocks human sialic acid acetylesterase | inhibition, % at 9.66 µM | hit rate 0.69% among 370,000 | SIAE FP-Rh probe binding, fluorescence polarization | AID 1053197;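 active = inhibition above a cutoff: mean of compounds within the control limits plus 3 SD of those, cut at about 17% in these data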
TCR-CD3 inh: blocks the human TCR-CD3 interaction. TAMRA-labeled TCR probe fluorescence, biochemical. inhibition, % at 9.4 µM. hit rate 0.37% among 360,000. AID 651800;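 note: recombinant mutant TCR 2C K166C tagged with TAMRA read by polarization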
mABHD4 FP: inhibits mouse alpha/beta hydrolase domain 4; Q8VD66; AID 720543; purified mABHD4, FP-Rh probe fluorescence polarization; inhibition, % at 8.92 µM; hit rate 0.54% among 370,000;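 active = inhibition exceeding the mean over every tested compound plus 3 SD, cut at about 30% in these data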
Target sequence (Q8VD66 whole entry, looked up, the tested form may be a part): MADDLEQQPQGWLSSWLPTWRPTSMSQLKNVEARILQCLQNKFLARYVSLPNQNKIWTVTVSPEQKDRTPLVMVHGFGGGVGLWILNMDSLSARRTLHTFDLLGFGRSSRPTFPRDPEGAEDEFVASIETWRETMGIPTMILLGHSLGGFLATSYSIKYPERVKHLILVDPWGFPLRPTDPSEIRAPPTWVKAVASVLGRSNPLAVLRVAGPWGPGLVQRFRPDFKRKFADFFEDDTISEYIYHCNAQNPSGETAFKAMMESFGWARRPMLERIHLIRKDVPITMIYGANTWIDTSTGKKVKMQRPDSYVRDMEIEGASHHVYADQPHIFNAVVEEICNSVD
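Test system: mouse ABHD4 enzyme, wild type. Reagent: FP-Rh fluorescent activity-based probe, added after compound pre-incubation. Timing: pre-incubation 45 min, probe exposure 60 min, at 25 °C. Technique: FP readout, ex 525 nm / em 598 nm. Benchmarks: high control S159A mutant with DMSO, low control median of compound wells.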
rCAG binder: binds r(CAG) RNA repeats; r(CAG) RNA repeat, TO-PRO-1 dye displacement fluorescence; inhibition, % at 3 µM; hit rate 1.3% among 370,000; AID 651821;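 active = inhibition above the plate cutoff, the mean of all test compounds on that plate plus 3 SD, cut at about 35% in these data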;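 note: higher means more dye released from RNA so lower well fluorescence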
HTRA1 inh: blocks human HTRA1 serine peptidase; AID 504803; inhibition, % at 5.96 µM; recombinant HTRA1, FP-rhodamine activity-based probe, fluorescence polarization; Q92743; hit rate 0.5% among 340,000; in the data active = inhibition above about 36%
PRMT1 inh: inhibitors of human PRMT1; Q99873; AID 652257; inhibition, % at 2.79 µM; hit rate 1.3% among 370,000; recombinant PRMT1, activity-based probe fluorescence polarization;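 active = inhibition above about 21% made by adding two undisclosed values, limit read from the data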
HTRA1 inh conf: confirmation of human HTRA1 inhibitors | shares compounds with HTRA1 inh | recombinant HTRA1, FP-rhodamine activity-based probe, fluorescence polarization | inhibition, % at 5.96 µM | hit rate 66% among 1,600;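 active = mean inhibition over three repeats above a set limit taken from the earlier primary screen, cut at about 37% in these data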;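 note: inhibitors block probe binding so polarization drops and inhibition rises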
BSA probe FL: BSA probe counter-screen for TCR-CD3 inhibitors. TAMRA-labeled BSA probe fluorescence counterscreen. hit rate 10% among 1,200. inhibition, % at 9.4 µM. shares compounds with TCR-CD3 inh; in the data active = inhibition above about 23%
TCR-CD3 inh conf: TCR-CD3 interaction inhibition, confirmation; shares compounds with TCR-CD3 inh; TAMRA-labeled TCR probe fluorescence binding assay; inhibition, % at 9.4 µM; hit rate 48% among 1,200
rCAG binder conf: r(CAG) RNA repeat binding, confirmation | hit rate 70% among 4,300 | shares compounds with rCAG binder | AID 652065 | TO-PRO-1 dye displacement fluorescence | inhibition, % at 3 µM;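 active = inhibition above a per-plate cutoff, the mean inhibition of sample wells plus 3 SD, cut at about 35% in these data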;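 note: loss of TO-PRO-1 fluorescence as compound displaces dye from 1x1 AA loop RNA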
DNA CAG counter: counter-screen for rCAG RNA binders: DNA CAG dye complex inhibitors | shares compounds with rCAG binder | d(CAG) DNA oligo TO-PRO-1 dye displacement, fluorescence | inhibition, % at 3 µM | hit rate 94% among 4,300;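 active = inhibition above its plate's cutoff, the mean test-well inhibition plus 3 SD, cut at about 4.8% in these data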;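 note: hits displace the dye from DNA and so lower well fluorescence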
PRMT1 confirm: confirmation of human PRMT1 inhibitors | AID 687036 | inhibition, % at 2.79 µM | shares compounds with PRMT1 inh | recombinant His-PRMT1, activity-based probe fluorescence polarization | hit rate 42% among 3,300;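 active = mean inhibition across replicates above the hit cutoff derived for the earlier primary screen, cut at about 22% in these data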
mABHD4 conf: ABHD4 (mouse) inhibition, FP confirmation. shares compounds with mABHD4 FP. purified mABHD4, FP-Rh probe fluorescence polarization. inhibition, % at 8.92 µM. hit rate 55% among 1,800. AID 720658;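 active = mean inhibition across replicates above the hit cutoff set in the primary screen, cut at about 30% in these data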
SIAE confirm: confirmation of human SIAE inhibitors. shares compounds with SIAE inh. hit rate 13% among 2,300. inhibition, % at 9.66 µM. SIAE FP-Rh activity-based probe, fluorescence polarization. AID 1117263;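 active = mean inhibition of the replicates above the hit cutoff set in the primary screen, cut at about 17% in these data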;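 note: inhibitors lower polarization as more probe stays unbound to SIAE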
Large screens that a line does not name were inactive (follow-up assays come after a bar, where shown). Hits are enriched below; roughly 3.5% of the tested compounds scored in any of these assays. Cut-off read from the data, not from the text of the source, unless noted: active = inhibition above about 19%; inactive = the rest.

CCOC(=O)c1sc(NC(=O)c2cc(-c3ccc(C)cc3)nc3ccccc23)c(C#N)c1C	none
O=C(Oc1coc(CSc2ncccn2)cc1=O)c1ccc([N+](=O)[O-])cc1	none (no result: TCR-CD3 inh, rCAG binder, HTRA1 inh)
O=C(N/N=C/c1cc(Br)cc([N+](=O)[O-])c1O)c1ccc(NC(=O)c2ccc(F)cc2)cc1	SIAE inh 53, TCR-CD3 inh 58, rCAG binder 43, HTRA1 inh 51 | HTRA1 inh conf 53 | BSA probe FL inactive | TCR-CD3 inh conf 51 | rCAG binder conf 78 | DNA CAG counter 41 | SIAE confirm inactive
COc1ccc(/C=N/NC(=O)c2cc(O)c(O)c(O)c2)cc1Cn1cc([N+](=O)[O-])cn1	SIAE inh 46, TCR-CD3 inh 63, HTRA1 inh 72 | HTRA1 inh conf 82 | BSA probe FL inactive | TCR-CD3 inh conf 78 | SIAE confirm inactive
O=C1C=C(Nc2cccc3cccnc23)c2ccccc2C1=O	SIAE inh 19.4, mABHD4 FP 59.4, HTRA1 inh 41.6 | HTRA1 inh conf 39.4 | mABHD4 conf inactive | SIAE confirm inactive
O=C1c2ccc([N+](=O)[O-])cc2S(=O)(=O)N1Cc1ccccc1	none
CC(=O)C(=Nc1ccccc1Cl)NNc1ccc(Cl)cc1	SIAE inh 18, mABHD4 FP 43, HTRA1 inh 47, PRMT1 inh 71 | HTRA1 inh conf inactive | mABHD4 conf inactive | SIAE confirm inactive
COc1cc2nc(Nc3ccc(C)c(Cl)c3)nc(N)c2cc1OC	SIAE inh 58, mABHD4 FP 42, HTRA1 inh 36 | HTRA1 inh conf 46 | mABHD4 conf 66 | SIAE confirm 62
O=C(CC1Nc2cccc3cccc(c23)NC1=O)Nc1ccc(F)cc1 (stereo not drawn)	SIAE inh 24, HTRA1 inh 61 | HTRA1 inh conf inactive | SIAE confirm inactive
N#CC1=C(S)N=C(N)C(c2nc(-c3ccccc3)cs2)C12CCCCC2 (stereo not drawn)	none
CC(=O)Oc1ccc2c(C)cc(=O)oc2c1	none
CN1C(=O)NC(c2ccccc2[N+](=O)[O-])C2=C1CCCC2=O (stereo not drawn)	SIAE inh 54, TCR-CD3 inh 85, mABHD4 FP 89, HTRA1 inh 77, PRMT1 inh 36 | HTRA1 inh conf 44 | BSA probe FL 62 | TCR-CD3 inh conf 44 | mABHD4 conf 56 | SIAE confirm 80
Cc1cc(C(=O)OCC(=O)NC2CCS(=O)(=O)C2)c2ccccc2n1 (stereo not drawn)	none
COc1cccc2c1C(=O)c1c(O)c3c(c(O)c1C2=O)C[C@@](O)(C(=O)CO)C[C@@H]3OC1CC(N)C(O)C(C)O1 (stereo partly drawn)	SIAE inh 53.6, TCR-CD3 inh 125.2, mABHD4 FP 75.5, HTRA1 inh 72.9, PRMT1 inh 140.8 | HTRA1 inh conf 64.6 | BSA probe FL 155.7 | TCR-CD3 inh conf 126.0 | mABHD4 conf 54.6 | SIAE confirm 54.6
